Results from ChEMBL document CHEMBL1131242, “6beta-Acetoxynortropane: a potent muscarinic agonist with apparent selectivity toward M2-receptors” (J Med Chem, 1998).
Positions count from the first letter of the chain named.

Columns and labels:
[1] = target: T1, Muscarinic acetylcholine receptor M1 (Homo sapiens) (UniProt P11229); experiment: Percentage inhibition of binding of [3H]quinuclidinyl benzilate to muscarinic receptors in membranes of CHO cells transfected with Muscarinic acetylcholine receptor M1; format: cell membranes; conditions: concentration not given here
T1 sequence (whole entry): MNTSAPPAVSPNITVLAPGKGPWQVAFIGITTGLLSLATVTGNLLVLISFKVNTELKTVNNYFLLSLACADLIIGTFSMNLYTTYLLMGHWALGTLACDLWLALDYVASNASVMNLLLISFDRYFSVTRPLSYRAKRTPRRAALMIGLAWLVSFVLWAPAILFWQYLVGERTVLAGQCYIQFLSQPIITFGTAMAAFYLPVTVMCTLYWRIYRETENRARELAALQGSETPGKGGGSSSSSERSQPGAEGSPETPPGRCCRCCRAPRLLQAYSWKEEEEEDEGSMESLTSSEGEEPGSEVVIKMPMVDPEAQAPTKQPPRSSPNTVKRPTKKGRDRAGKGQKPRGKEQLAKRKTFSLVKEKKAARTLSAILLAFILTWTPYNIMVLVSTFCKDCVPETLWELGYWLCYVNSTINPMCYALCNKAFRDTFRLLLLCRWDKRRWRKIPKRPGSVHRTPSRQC
In short: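 Membranes from CHO cells expressing human M1–M4 receptors in 25 mM sodium phosphate pH 7.4 with 5 mM MgCl2, 30 min at 37 °C, triplicate. [3H]quinuclidinyl benzilate was 0.2 nM for M1 and M3 and 0.1 nM for M2 and M4. Nonspecific binding used 10 µM atropine for M1 and 1 µM for the others.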

[2] = target: T2, Muscarinic acetylcholine receptor M1 (Rattus norvegicus, UniProt P08482); experiment: Inhibition of binding of [3H]oxotremorine M to Muscarinic acetylcholine receptor M1 in rat cerebral cortical membranes; format: cell membranes, Membrane
T2 sequence (P08482 whole entry): T1 sequence (whole entry) with A5V, T254S, P309S, R320K, A337G, I413V
In short: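 Agonist radioligand assay: rat cortical membranes with 2 nM [3H]oxotremorine M in 25 mM sodium phosphate pH 7.4 with 5 mM MgCl2, 2 h at 25 °C, in triplicate. Nonspecific binding used 5 µM atropine. Filtration followed by scintillation counting.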

[3] = target: T2, Muscarinic acetylcholine receptor M1; experiment: Affinity versus [3H]oxotremorine M (agonist) binding to Muscarinic acetylcholine receptor M1 in Rat Cerebral Cortical Membranes, (Kd=[…])
[4] = target: T3, Muscarinic acetylcholine receptor M3 (Homo sapiens, UniProt P20309); experiment: Inhibition of binding of [3H]quinuclidinyl benzilate to muscarinic receptors in membranes of CHO cells transfected with Muscarinic acetylcholine receptor M3; format: cell membranes
Target sequence in this assay (P20309 whole entry): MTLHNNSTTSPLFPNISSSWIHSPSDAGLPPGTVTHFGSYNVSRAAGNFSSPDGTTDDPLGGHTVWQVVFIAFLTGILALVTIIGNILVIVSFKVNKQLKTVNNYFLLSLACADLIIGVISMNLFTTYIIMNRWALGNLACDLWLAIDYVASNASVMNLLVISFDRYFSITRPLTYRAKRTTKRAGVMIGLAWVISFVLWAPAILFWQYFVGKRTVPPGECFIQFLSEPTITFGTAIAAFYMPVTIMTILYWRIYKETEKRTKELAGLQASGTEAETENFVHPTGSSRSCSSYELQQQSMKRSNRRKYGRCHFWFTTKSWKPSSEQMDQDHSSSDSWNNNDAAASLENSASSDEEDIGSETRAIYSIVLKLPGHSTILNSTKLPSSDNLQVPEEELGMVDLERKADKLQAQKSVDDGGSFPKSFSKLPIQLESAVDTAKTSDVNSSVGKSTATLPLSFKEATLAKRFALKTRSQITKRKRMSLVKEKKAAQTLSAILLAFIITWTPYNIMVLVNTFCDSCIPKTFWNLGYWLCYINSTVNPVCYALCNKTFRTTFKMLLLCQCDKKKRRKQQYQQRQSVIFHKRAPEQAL

[5] = target: T4, Muscarinic acetylcholine receptor M2 (Homo sapiens, UniProt P08172); experiment: Inhibition of binding of [3H]quinuclidinyl benzilate to muscarinic receptors in membranes of CHO cells transfected with Muscarinic acetylcholine receptor M2; format: cell membranes
T4 sequence (P08172 whole entry): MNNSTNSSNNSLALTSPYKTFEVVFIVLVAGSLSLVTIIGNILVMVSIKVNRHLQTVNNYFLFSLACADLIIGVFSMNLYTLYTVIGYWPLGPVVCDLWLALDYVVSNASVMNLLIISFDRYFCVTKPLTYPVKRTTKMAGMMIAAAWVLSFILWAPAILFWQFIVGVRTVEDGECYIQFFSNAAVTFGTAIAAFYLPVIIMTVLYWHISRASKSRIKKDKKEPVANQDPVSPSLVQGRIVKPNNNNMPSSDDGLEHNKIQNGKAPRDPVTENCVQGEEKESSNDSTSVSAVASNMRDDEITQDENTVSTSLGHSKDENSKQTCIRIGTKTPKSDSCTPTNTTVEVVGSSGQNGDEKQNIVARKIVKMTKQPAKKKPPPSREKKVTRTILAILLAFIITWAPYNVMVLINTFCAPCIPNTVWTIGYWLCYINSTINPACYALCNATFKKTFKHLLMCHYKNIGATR

[6] = target: T5, Muscarinic acetylcholine receptor M4 (Homo sapiens, UniProt P08173); experiment: Inhibition of binding of [3H]quinuclidinyl benzilate to muscarinic receptors in membranes of CHO cells transfected with Muscarinic acetylcholine receptor M4; format: cell membranes
T5 sequence (P08173 whole entry): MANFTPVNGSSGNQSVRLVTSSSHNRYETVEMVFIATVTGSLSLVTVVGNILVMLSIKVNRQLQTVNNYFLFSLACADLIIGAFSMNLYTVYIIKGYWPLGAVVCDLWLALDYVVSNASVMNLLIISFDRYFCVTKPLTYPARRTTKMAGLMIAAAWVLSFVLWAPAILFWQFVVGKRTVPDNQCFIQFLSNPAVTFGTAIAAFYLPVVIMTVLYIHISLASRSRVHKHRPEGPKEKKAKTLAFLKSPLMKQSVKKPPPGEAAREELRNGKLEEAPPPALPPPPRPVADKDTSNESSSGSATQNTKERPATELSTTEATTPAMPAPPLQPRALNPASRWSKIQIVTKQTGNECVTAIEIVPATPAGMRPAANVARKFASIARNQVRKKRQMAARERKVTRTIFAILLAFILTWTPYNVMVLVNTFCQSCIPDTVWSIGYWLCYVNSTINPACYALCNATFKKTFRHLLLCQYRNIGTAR

[7] = target: T6, Neuronal acetylcholine receptor; alpha4/beta2 (Rattus norvegicus, UniProt P09483+P12390); experiment: Inhibition of binding of [3H]nicotine to Nicotinic acetylcholine receptor alpha4-beta2 in rat cerebral cortical membranes; format: cell membranes, Membrane
T6 sequence (P09483 whole entry): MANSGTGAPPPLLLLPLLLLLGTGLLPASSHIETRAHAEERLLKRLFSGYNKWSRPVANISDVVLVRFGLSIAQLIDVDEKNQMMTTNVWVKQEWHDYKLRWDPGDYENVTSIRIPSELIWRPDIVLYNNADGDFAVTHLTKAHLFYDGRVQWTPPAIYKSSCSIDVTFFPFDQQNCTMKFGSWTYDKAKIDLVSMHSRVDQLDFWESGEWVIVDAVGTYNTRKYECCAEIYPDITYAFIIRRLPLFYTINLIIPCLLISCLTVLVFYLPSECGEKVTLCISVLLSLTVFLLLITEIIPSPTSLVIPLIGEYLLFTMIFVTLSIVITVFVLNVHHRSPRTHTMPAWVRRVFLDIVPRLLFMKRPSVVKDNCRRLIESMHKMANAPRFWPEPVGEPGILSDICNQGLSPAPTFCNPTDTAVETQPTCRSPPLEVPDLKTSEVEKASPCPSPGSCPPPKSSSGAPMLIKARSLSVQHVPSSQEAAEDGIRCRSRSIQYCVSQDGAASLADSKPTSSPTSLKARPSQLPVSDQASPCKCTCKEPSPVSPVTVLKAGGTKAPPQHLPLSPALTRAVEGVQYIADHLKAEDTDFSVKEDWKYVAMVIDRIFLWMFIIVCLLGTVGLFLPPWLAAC
T6 sequence (P12390 whole entry): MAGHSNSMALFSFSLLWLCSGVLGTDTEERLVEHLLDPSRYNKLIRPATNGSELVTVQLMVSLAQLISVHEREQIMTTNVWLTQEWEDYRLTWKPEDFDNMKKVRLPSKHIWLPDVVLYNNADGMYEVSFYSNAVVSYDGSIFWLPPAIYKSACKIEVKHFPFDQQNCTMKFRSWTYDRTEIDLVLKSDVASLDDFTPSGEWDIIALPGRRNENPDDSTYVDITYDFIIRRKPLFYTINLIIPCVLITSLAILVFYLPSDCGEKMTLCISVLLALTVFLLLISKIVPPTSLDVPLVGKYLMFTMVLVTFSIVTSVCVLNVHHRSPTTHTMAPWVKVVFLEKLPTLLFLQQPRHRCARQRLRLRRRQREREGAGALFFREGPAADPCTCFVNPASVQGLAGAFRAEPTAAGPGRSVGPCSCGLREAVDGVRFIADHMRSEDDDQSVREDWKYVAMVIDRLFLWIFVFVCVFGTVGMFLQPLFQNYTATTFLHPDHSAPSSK
In short: (§1)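 Rat cerebral cortex membranes with 0.2 nM [3H]nicotine in HEPES binding buffer pH 7.4 containing 200 µM diisopropyl fluorophosphate. Incubation was 120 min at 0–4 °C, in triplicate. Nonspecific binding used 1 µM nicotine. Samples were filtered through polyethylenimine-soaked GF/B filters and counted.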

[8] = target: T6, Neuronal acetylcholine receptor; alpha4/beta2; experiment: (§2) The compound was evaluated for percentage inhibition of binding of [3H]- nicotine to Nicotinic acetylcholine receptor alpha4-beta2 in Rat Cerebral Cortical Membranes; format: protein-complex assay; in short: as §1
[9] = target: Muscarinic acetylcholine receptor M2 (Homo sapiens) (UniProt P08172); experiment: Inhibition of binding of [3H]quinuclidinyl benzilate to Muscarinic acetylcholine receptor M2 in membranes of transfected CHO cells
[10] = target: Muscarinic acetylcholine receptor M4 (Homo sapiens) (UniProt P08173); experiment: Inhibition of binding of [3H]quinuclidinyl benzilate to Muscarinic acetylcholine receptor M4 in membranes of transfected CHO cells
[11] = target: Muscarinic acetylcholine receptor M1 (Homo sapiens) (UniProt P11229); experiment: Inhibition of binding of [3H]quinuclidinyl benzilate to human Muscarinic acetylcholine receptor M1 in membranes of transfected CHO cells at 300 uM concentration; conditions: Membrane
[12] = target: T7, Muscarinic acetylcholine receptor M1 (Rattus norvegicus) (UniProt P08482); experiment: Percentage inhibition of binding of [3H]quinuclidinyl benzilate to muscarinic acetylcholine receptor M1 in rat cerebral cortical membranes; format: cell membranes; parameters: concentration or dose not given beside the values; conditions: Membrane, concentration not given here
T7 sequence (whole entry): T1 sequence (whole entry) with A5V, T254S, P309S, R320K, A337G, I413V
In short: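 Rat cerebral cortex membranes were homogenised in 50 mM Tris-HCl pH 7.4 and diluted in HEPES binding buffer. They were incubated with 0.2 nM [3H]quinuclidinyl benzilate in 20 mM HEPES pH 7.4 with 10 mM MgCl2 and 100 mM NaCl for 30 min at 37 °C, in triplicate. Nonspecific binding used 1 µM atropine. Filtration was followed by scintillation counting.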

[13] = target: T8, Neuronal acetylcholine receptor; alpha4/beta2 (Rattus norvegicus) (UniProt P09483+P12390); experiment: Inhibition of binding of [3H]nicotine to Nicotinic acetylcholine receptor alpha4-beta2 in rat cerebral cortical membranes at 100 uM concentration; format: cell membranes; conditions: Membrane
In short: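 [3H]nicotine (0.2 nM) binding to rat cortical membranes, with 200 µM diisopropyl fluorophosphate, 120 min at 0–4 °C, triplicate. Nonspecific binding with 1 µM nicotine. Percent inhibition at 100 µM test agent; mean ± SEM, n = 4.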

[14] = target: T8, Neuronal acetylcholine receptor; alpha4/beta2 (Rattus norvegicus); experiment: as §2; format: protein-complex assay; parameters: concentration or dose not given beside the values; conditions: concentration not given here; in short: as §1
[15] = target: T3, Muscarinic acetylcholine receptor M3; experiment: Percentage inhibition of binding of [3H]quinuclidinyl benzilate to muscarinic receptors in membranes of CHO cells transfected with Muscarinic acetylcholine receptor M3; format: cell membranes; conditions: concentration not given here
Target sequence in this assay (P20309 whole entry, looked up): as the sequence (P20309 whole entry) above

[16] = target: T3, Muscarinic acetylcholine receptor M3; experiment: Inhibition of binding of [3H]quinuclidinyl benzilate to human Muscarinic acetylcholine receptor M3 in membranes of transfected CHO cells at 100 uM concentration; conditions: Membrane
Target sequence in this assay (P20309 whole entry, looked up): as the sequence (P20309 whole entry) above

COC(=O)C1CC2CCCC1N2 (configuration not stated)
inhibition [1]: 24% | Ki [2]: 260 nM | Ki [3]: 260 nM | Ki [4]: 18000 nM | Ki [5]: 480 nM | Ki [6]: 7900 nM | Ki [7]: 150 nM | Ki [8]: 150 nM | Ki [9]: 480 nM | Ki [10]: 7900 nM | inhibition [11]: 24%

COC(=O)[C@H]1CC2NC1CC[C@H]2OC(C)=O (some centres not stated)
inhibition [12]: 1% | inhibition [13]: 19% | inhibition [14]: 19%

CC(=O)OC1CC2CC(=O)CC1N2 (configuration not stated)
inhibition [12]: 11% | inhibition [13]: 13% | inhibition [14]: 13%

COC(=O)C1C(O)CC2CCC1N2C (configuration not stated)
inhibition [1]: 13% | inhibition [12]: 27% | inhibition [15]: 19% | inhibition [13]: 11% | inhibition [14]: 11% | inhibition [16]: 28%

COC(=O)C1CC2NC1CCC21SCCS1 (configuration not stated)
inhibition [12]: 3% | inhibition [13]: 36% | inhibition [14]: 36%

CC(=O)O[C@@H]1CCC2CCC1N2 (some centres not stated)
Ki [7]: 24000 nM | Ki [8]: 24000 nM

CC(=O)O[C@@H]1CCC2NC1C[C@@H]2S(=O)(=O)c1ccccc1 (some centres not stated)
inhibition [12]: 6% | inhibition [13]: 10% | inhibition [14]: 10%

CCSC1CCC2NC1CC2C(=O)OC (configuration not stated)
inhibition [12]: 7% | inhibition [13]: 50% | inhibition [14]: 50%

CC(=O)O[C@H]1CCC2NC1C[C@@H]2S(=O)(=O)c1ccccc1 (some centres not stated)
inhibition [12]: 0% | inhibition [13]: 16% | inhibition [14]: 16%
